Assay results reported in publication PMC3981972 (Molecular cancer therapeutics, 2014).

How the values were obtained:
[1] = tested on: HT1080 cells; experiment: Live cell imaging of subcellular uptake and wash-out kinetics; assay type: cell-based
Summary of the method: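 HT1080 cells grown in DMEM with non-essential amino acids, 10% FBS and 1% penicillin-streptomycin, then imaged live in glass coverslip-bottom dishes on an inverted deconvolution microscope (40x objective, 37°C, 5% CO2). Prewarmed fluorescent probe was added to 1 μM, with images every second. Cells were then washed twice into drug-free medium. Nuclear and nucleolar regions of interest were fitted to uptake and clearance curves.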

[2] = Mouse plasma clearance of fluorescent probes after intravenous injection; assay type: in vivo; conditions: 75 nmol i.v., biexponential fit
Summary of the method: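 Nude mice (6–8 weeks) with HT-1080 tumours in dorsal skin window chambers, under 1–2% isoflurane. Vessels labelled with Angiosense-750 or Pacific Blue–dextran. 75 nmol probe in 1:1 dimethylacetamide:solutol plus PBS, sonicated, given by tail-vein catheter during time-lapse intravital imaging (scans every 10 s). Plasma signal taken from intravascular regions of interest and fitted to biexponential decay.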

[3] = Plasma protein binding by rapid equilibrium dialysis; assay type: in vitro ADME; conditions: 10 μM in mouse serum, 37°C, 4 hours
Summary of the method: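 Probe equilibrated in mouse serum against PBS on a shaker. Both compartments then adjusted with plasma or PBS to a 50:50 PBS:plasma final matrix to even out fluorescence effects. Fluorescence read on a plate reader to give the bound fraction.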

[4] = tested on: tumor blood vessels of HT-1080 xenografts; conditions: previous observations; cited from earlier work

Cc1cc(C)n2c1C=C1C=CC(CCC(=O)N3CCN(C(=O)c4cc(Cc5n[nH]c(=O)c6ccccc56)ccc4F)CC3)=[N+]1[B-]2(F)F [olaparib-BODIPY FL]
Washing time to remove non-specific ER staining ([1]; HT1080 cells after 1 μM incubation, washed with fresh media): Within five minutes
Cellular uptake half-life ([1]; HT1080 cells, 1 μM): 1.18 min
Mouse plasma clearance t1/2,alpha [2]: 5.16 min
Mouse plasma clearance t1/2,beta [2]: 85.7 min
C0 ([2]; read-out: Mouse plasma clearance C0): 7 µM
Mouse plasma protein binding [3]: 99.23% (+/− 0.11%)
Vascular permeability in tumor vessels versus mouse ear vessels [4]: the same in tumor vessels and mouse ear vessels
